The subject of experiment [1] is IGROV-1. The experiment is described as follows: Antiproliferative activity against human IGROV1 cells harboring non targeted control shRNA sequence after 96 hrs by Cell-Titer Blue assay. The class given is functional, cell-based. To be noted: IGROV-1, 96 h.
The target in experiment [2] is T1, Proton-coupled folate transporter (Homo sapiens) (UniProt Q96NT5).
T1 sequence (whole entry): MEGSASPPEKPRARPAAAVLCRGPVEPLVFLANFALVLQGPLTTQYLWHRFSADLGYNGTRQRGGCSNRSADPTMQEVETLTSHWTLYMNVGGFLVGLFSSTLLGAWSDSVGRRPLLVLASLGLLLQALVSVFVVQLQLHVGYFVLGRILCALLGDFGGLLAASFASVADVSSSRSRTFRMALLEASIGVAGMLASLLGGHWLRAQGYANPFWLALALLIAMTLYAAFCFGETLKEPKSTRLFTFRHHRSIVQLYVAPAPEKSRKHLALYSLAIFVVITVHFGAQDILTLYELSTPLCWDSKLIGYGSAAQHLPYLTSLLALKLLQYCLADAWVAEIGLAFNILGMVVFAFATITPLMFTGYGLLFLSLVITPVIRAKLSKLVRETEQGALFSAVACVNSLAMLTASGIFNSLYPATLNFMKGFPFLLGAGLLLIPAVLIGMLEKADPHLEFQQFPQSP
The experiment is described as follows: Inhibition of human PCFT expressed in Chinese hamster R2/PCFT4 cells assessed as reduction in [3H]MTX uptake at pH 5.5 at 10 uM measured over 2 mins relative to control. Type of experiment: cell-based.

Experiment [3] has as its target T2, Trifunctional purine biosynthetic protein adenosine-3 (Homo sapiens, UniProt P22102).
T2 sequence (P22102 whole entry): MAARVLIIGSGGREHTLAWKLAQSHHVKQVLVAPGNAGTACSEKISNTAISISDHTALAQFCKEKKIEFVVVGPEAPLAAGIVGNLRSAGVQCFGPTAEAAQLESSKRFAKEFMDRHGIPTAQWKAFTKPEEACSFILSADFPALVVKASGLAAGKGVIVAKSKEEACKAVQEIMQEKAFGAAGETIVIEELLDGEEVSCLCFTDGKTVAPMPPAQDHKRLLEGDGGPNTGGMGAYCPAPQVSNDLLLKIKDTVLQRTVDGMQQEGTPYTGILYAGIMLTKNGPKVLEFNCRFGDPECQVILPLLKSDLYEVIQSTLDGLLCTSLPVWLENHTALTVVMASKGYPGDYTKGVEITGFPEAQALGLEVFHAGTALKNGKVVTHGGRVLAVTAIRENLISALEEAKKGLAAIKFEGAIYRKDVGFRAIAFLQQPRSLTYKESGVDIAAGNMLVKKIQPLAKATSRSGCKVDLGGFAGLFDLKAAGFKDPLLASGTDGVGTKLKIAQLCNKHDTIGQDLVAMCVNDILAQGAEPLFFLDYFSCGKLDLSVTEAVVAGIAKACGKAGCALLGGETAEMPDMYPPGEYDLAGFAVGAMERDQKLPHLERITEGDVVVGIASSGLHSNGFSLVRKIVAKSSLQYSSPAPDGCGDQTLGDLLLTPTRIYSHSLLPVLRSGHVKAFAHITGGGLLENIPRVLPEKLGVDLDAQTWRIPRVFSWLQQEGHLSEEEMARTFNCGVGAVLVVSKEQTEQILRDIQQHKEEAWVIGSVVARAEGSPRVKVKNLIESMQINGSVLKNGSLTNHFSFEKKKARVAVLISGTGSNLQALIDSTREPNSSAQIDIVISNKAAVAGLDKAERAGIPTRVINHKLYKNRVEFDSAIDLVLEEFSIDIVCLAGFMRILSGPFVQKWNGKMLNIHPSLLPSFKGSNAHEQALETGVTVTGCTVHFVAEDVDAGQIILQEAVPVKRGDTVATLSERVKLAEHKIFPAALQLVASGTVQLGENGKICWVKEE
The experiment is described as follows: Inhibition of GARFTase in human IGROV1 cells assessed as decrease in incorporation of [14C(U)glycine into [14C]formyl GAR formation after 24 hrs. Type of experiment: cell-based.

The test system of another experiment is A2780. The experiment is described as follows: Antiproliferative activity against human A2780 cells after 96 hrs by Cell-Titer Blue assay. Type of experiment: functional, cell-based. The note with it: A2780, 96 h.
In experiment [4] the target is T3, Proton-coupled folate transporter (Homo sapiens, UniProt Q96NT5).
T3 sequence (Q96NT5 whole entry): T1 sequence (whole entry)
Nature of the experiment: Inhibition of human PCFT expressed in Chinese hamster R2/PCFT4 cells assessed as reduction in [3H]MTX uptake at pH 5.5 measured over 2 mins by Dixon plot analysis. Type of experiment: cell-based. The method, boiled down:
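Competitor concentrations ranged from 0.05 to 0.5 μM. Ki was obtained by Dixon plot. Mean ± SE of four independent experiments.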

Experiment [5] addresses T1, Proton-coupled folate transporter (Homo sapiens). Nature of the experiment: Inhibition of human PCFT expressed in Chinese hamster R2/PCFT4 cells assessed as reduction in [3H]MTX uptake at pH 5.5 at 1 to 10 uM measured over 2 mins. The class given is cell-based.
Experiment [6] deals with IGROV-1. Nature of the experiment: Antiproliferative activity against FRalpha […] human IGROV1 KD10 cells after 96 hrs by Cell-Titer Blue assay. Type of experiment: functional, cell-based. The note with it: IGROV-1, 96 h.
Experiment [7] is filed under the species Homo sapiens. Nature of the experiment: Selectivity ratio of IC50 for human RFC2 expressed in human HeLa R1-11 cells to IC50 for human FR2 expressed in human HeLa R1-11 cells. Type of experiment: cell-based.
In experiment [8] the target is T4, Reduced folate transporter (Homo sapiens) (UniProt P41440).
T4 sequence (whole entry): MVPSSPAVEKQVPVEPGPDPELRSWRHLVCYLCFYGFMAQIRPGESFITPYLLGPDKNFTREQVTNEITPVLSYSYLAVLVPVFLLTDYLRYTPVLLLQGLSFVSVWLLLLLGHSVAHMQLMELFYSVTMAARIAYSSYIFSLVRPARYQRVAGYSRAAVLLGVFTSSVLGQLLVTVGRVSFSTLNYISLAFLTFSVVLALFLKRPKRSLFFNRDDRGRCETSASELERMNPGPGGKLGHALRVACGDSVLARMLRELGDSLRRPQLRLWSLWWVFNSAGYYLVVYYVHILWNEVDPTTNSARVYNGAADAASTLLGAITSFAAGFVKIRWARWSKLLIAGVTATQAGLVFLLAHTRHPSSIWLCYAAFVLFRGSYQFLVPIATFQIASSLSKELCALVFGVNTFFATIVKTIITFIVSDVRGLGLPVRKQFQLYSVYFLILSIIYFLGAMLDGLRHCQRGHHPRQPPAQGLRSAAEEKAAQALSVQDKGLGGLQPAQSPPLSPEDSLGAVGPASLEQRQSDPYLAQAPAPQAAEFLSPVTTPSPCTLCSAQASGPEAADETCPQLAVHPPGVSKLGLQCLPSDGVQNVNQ
Nature of the experiment: Inhibition of human RFC2 expressed in human HeLa R1-11 cells assessed as reduction in [3H]MTX uptake at pH 7.2 at 10 uM measured over 2 mins relative to control. The class given is cell-based.

Experiment [9] has as its system IGROV-1. The experiment is described as follows: Antiproliferative activity against FRalpha […] human IGROV1 KD4 cells after 96 hrs by Cell-Titer Blue assay. The note with it: IGROV-1, 96 h. Type of experiment: functional, cell-based.
Experiment [10] relates to IGROV-1. Nature of the experiment: Antiproliferative activity against wild type human IGROV1 cells after 96 hrs by Cell-Titer Blue assay. The note with it: IGROV-1, 96 h. Type of experiment: functional, cell-based.
Experiment [11] deals with T1, Proton-coupled folate transporter (Homo sapiens). The experiment is described as follows: Inhibition of human PCFT expressed in Chinese hamster R2/PCFT4 cells assessed as reduction in [3H]MTX uptake at pH 5.5 at 1 uM measured over 2 mins relative to control. The class given is cell-based.
The species entered for experiment [12] is Homo sapiens. Nature of the experiment: Selectivity ratio of IC50 for human RFC2 expressed in human HeLa R1-11 cells to IC50 for human PCFT4 expressed in human HeLa R1-11 cells. The class given is cell-based.
The target in experiment [13] is T4, Reduced folate transporter (Homo sapiens). Nature of the experiment: Inhibition of human RFC2 expressed in human HeLa R1-11 cells assessed as reduction in [3H]MTX uptake at pH 7.2 at 1 uM measured over 2 mins relative to control. Type of experiment: cell-based.
The nature of experiment [14]: Antiproliferative activity in Chinese hamster R2 cells deficient in RFC, PCFT, and FRalpha assessed as reduction in cell growth after 96 hrs by Cell-Titer Blue assay. To be noted: Cricetulus griseus, R2, 96 h. The class given is cell-based.
The target of experiment [15] is T4, Reduced folate transporter (Homo sapiens). Nature of the experiment: Inhibition of human RFC2 expressed in human HeLa R1-11 cells assessed as reduction in [3H]MTX uptake at pH 7.2 at 10 uM measured over 2 mins relative to control.
Experiment [16] deals with Folate receptor beta (Homo sapiens) (UniProt P14207). The experiment is described as follows: Displacement of [3H]folic acid from human FRbeta expressed in Chinese hamster D4 cells at 10 to 1000 nM after 15 mins. The class given is cell-based. The procedure, abridged:
(§1)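 RT16 (FRα) or D4 (FRβ) CHO cells at ~80% confluence were washed with PBS at 4 °C, then with pH 3.5 acetate buffer to strip bound folate, then HEPES-buffered saline pH 7.4. Cells were incubated with 50 nM [³H]folic acid plus competitor (10–1000 nM) for 15 min at 4 °C, washed, and solubilized in NaOH. Bound radioactivity was normalized to protein.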
For orientation: Loss of bound radioactivity is the signal in a displacement assay; it reports binding, not function.

The target of experiment [17] is Folate receptor alpha (Homo sapiens) (UniProt P15328). Nature of the experiment: Displacement of [3H]folic acid from human FRalpha expressed in Chinese hamster RT16 cells at 10 to 1000 nM after 15 mins. Type of experiment: cell-based. The method, boiled down:
as §1

The nature of experiment [18]: Binding affinity to human RFC expressed in Chinese hamster PC43-10 cells assessed as antiproliferative activity measured as reduction in cell growth after 96 hrs by Cell-Titer Blue assay.
The nature of experiment [19]: Binding affinity to human PCFT expressed in Chinese hamster R2/PCFT4 cells assessed as antiproliferative activity measured as reduction in cell growth after 96 hrs by Cell-Titer Blue assay.

pIC50, pKi: −log10 of the molar value. The source made the active and inactive calls. No cut-off for these calls is given here. A value given as a limit tells only on which side of the number the result lay.

Chain of Folate receptor beta (Homo sapiens) (P14207 17-230 limits assumed): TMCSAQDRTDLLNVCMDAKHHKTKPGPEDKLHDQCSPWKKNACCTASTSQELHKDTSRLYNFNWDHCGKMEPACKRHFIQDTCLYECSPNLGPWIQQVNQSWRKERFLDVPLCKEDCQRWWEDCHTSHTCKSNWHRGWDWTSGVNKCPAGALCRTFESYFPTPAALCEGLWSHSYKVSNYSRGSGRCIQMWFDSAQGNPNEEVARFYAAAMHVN
Chain of Folate receptor alpha (Homo sapiens) (P15328 25-234 limits assumed): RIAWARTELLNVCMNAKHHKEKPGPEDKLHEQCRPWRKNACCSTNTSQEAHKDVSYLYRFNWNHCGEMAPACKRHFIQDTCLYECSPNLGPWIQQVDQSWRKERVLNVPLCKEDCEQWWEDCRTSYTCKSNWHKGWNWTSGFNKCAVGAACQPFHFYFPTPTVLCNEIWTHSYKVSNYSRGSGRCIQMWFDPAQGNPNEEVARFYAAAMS

For `Nc1nc2[nH]c(CCCc3ccc(C(=O)N[C@@H](CCC(=O)O)C(=O)O)c(F)c3)cc2c(=O)[nH]1`, the pIC50 in the experiment with IGROV-1 [1] is 8.94; in [3], 8.60 to 9.00; with A2780 it was 8.67; in the experiment with IGROV-1 [6], 7.72; in the experiment with IGROV-1 [9], 7.39; in the experiment on IGROV-1 [10], 8.78. Also, the pIC50 in experiment [14] is 6.85. Besides, the inhibition in experiment [2] was 90 to 95%; in [11] it was 60 to 85%. For the same compound, the pKi in experiment [4] is 6.59. Also, in experiment [5], the inhibition result was “Active”. For the same compound, the Ratio IC50 in the experiment filed under Homo sapiens [7] was found to be 97; in the experiment filed under Homo sapiens [12], 92. Moreover, the inhibition result in experiment [8] and in [13] was “inactive” in each case.
Regarding `Nc1nc2[nH]c(CCCc3csc(C(=O)N[C@@H](CCC(=O)O)C(=O)O)c3F)cc2c(=O)[nH]1`, the pIC50 in the experiment on IGROV-1 [1] is 8.25; in [3], 8.92; with A2780 it was 8.12; in the experiment on IGROV-1 [6] it was 7.37; in the experiment with IGROV-1 [9] it was 7.07; in the experiment on IGROV-1 [10], 8.16. The pIC50 in experiment [14] was 7.69. Besides, the inhibition in experiment [2] is 90 to 95%; in [8], less than 30%; in [15], less than 30%; in experiment [11] it was 60 to 85%. For the same compound, the pKi in [4] was 7.15. The inhibition result in experiment [5], in [16] and in experiment [17] was “Active” in each case.
In the case of `Nc1nc2[nH]c(CCCc3csc(C(=O)N[C@@H](CCC(=O)O)C(=O)O)c3)cc2c(=O)[nH]1`, the pIC50 in experiment [18] is 6.71; with IGROV-1 [1] it was 7.89; in experiment [3], 9.00; in the experiment with A2780 it was 7.66; in the experiment on IGROV-1 [6], 7.52; in [19], 8.27. The pIC50 in the experiment with IGROV-1 [9] is 7.09; in the experiment on IGROV-1 [10] it was 7.92; in experiment [14], 6.45. In addition, the inhibition entry in [2], in [5], in experiment [16], in experiment [11] and in experiment [17] was “Active” throughout. For the same compound, the pKi in [4] is 6.55. Further, the inhibition in experiment [8] and in experiment [15] was less than 30% throughout.

What is called pIC50 is the IC50 on a negative log10 scale, so that one unit is a factor of ten. Usually inhibition stands for the relative decrease from the control value, in per cent. For orientation: pKi means −log10 of the Ki, conventionally taken in molar units.

Source of the values: ChEMBL document CHEMBL4308835, “Fluorine-Substituted Pyrrolo[2,3- d]Pyrimidine Analogues with Tumor Targeting via Cellular Uptake by Folate Receptor α and the Proton-Coupled Folate Transporter and Inhibition of de Novo Purine Nucleotide Biosynthesis” (J Med Chem, 2018).
